# From the EternaBench riboswitch data
# Tested on: MS2 coat protein
# Assay: apparent Kd, MS2 coat protein; higher = weaker binding; RNA-MaP array; FMN 200 µM where present
# Method in brief: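 Green signal from SNAP-549-labelled MS2 coat protein was normalised to red-channel RNA signal and to the median Fmax of control clusters. The protein was titrated from 0.7 or 1.5 nM, doubling to 3 µM, without and then with constant ligand, over designs transcribed by stalled E. coli RNA polymerase on Illumina sequencing-chip clusters, in 100 mM Tris-HCl pH 7.5, 80 mM KCl, 4 mM MgCl2, BSA, DTT, yeast tRNA and Tween-20. The apparent Kd is the median of filtered per-cluster binding-curve fits.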
# [1] = designed as: ON switch for flavin mononucleotide, no ligand
# [2] = ligand present: flavin mononucleotide, designed as: ON switch for flavin mononucleotide
# [3] = designed as: OFF switch for flavin mononucleotide, no ligand
# [4] = ligand present: flavin mononucleotide, designed as: OFF switch for flavin mononucleotide
Sequence,apparent Kd [1],apparent Kd [2],apparent Kd [3],apparent Kd [4]
GUGCCUUAUGAGAAGGCGAUCAUGAAACAUGAUCGAGGAUAUCAUGUAAACAUGAGGAUCACCCAUGUAUGGGUAUUAUGGUAC,547 nM,55.5 nM,–,–
GACUCGCGCACAGGAUAUCCACAGAGCGGACGUGGAGAAGGGUGACAUGAGGAUCACCCAUGUACGUGAGUCUAGAUCACUUCC,52.4 nM,31 nM,–,–
CCUGUGUGAGGAUAUGGUGUUAAAAAAAAGGAAUAGCUCCUCCAGAAGGCACAUGAGGAUCACCCAUGUCGUGG,–,–,23.4 nM,57.1 nM
CCUGAGUCAGGAUAUUGUACCGGCCUGAAGCCAGGCCGGCCCAAGAAGGGACAUGAGGAUCACCCAUGUGAAAA,–,–,35.9 nM,73.9 nM
GCCUAGCUAGGAUAUACCCAGGGUUUGUUCUCUAACGACACACAUGAGGAUCACCCAUGUAGAAGGAGCCGGGA,–,–,47.2 nM,41.4 nM
CCUUUGUCAGGAUAUCGAAAAGGGAGGCCAAAAGCCUCCGGUGAGAAGGGACAUGAGGAUCACCCAUGUGAAAA,–,–,46.4 nM,159 nM
CGCUCAAUAGAGAAGGAAAGAAUCAGAAGGCGUUACAUGAGGAUCACCCAUGUUUUGUAUAGUAACGAGGAUAUGAUAUGAGCG,–,–,18.9 nM,15.3 nM
GCCAGUUAUGUAGGAUAUGCGAGGCGAGCCUGAGCAGAAGGACAUGAGGAUCACCCAUGUAUUGCGGUUUGAGUACUGAUCGCU,–,–,38.1 nM,215 nM
UUAAUAUAUCAGGAUAUGAUUAUAUGUGUUGAAUCAGAAGGGAUAACAUGAGGAUCACCCAUGUUGUGGAGUGA,–,–,69.3 nM,206 nM
AUUUUACAUGAGGAUCACCCAUGUUUUGGUGGGUCAGGAUAUAGAUCGGAUGAGUUCUGGCUAGAAGGGACAUAUA,75.9 nM,66.4 nM,–,–
GGUACCAUCACAGGAUAUGCUUUUCUUUGGGAAGCAGAAGGGUGUAACAUGAGGAUCACCCAUGUGGUACCAGGGCGUGAGCCC,170 nM,14.8 nM,–,–
AACGACUGAGGAUAUACAUGAGGAUCACCCAUGUAUUGAAAUACGUGCUUGGUCAACUGUAGAAGGCAGAAUAA,–,–,15.7 nM,40.6 nM
AUUUUAUAACAAGGAUAUACUAAACAUGAGGAUCACCCAUGUAAUAUUAUGAGUGAGAGAGAGAAGUAGAAGGUGUAUUAUUUU,–,–,102 nM,128 nM
GUAUAUCACUCAGGAUAUCUGUAAUUUGUUGAAACAUGAGGAUCACCCAUGUUCAUGAAUUUAUAGGAGAAGGGAGAGAUAUAC,4.58 nM,4.69 nM,–,–
AGUGUGUGGCAGGAUAUGCGAUUUGUAGGUGUUGCAGAAGGGUCUACAUGAGGAUCACCCAUGUGUGCGGUUGA,–,–,283 nM,570 nM
ACAGUGCGAGGAUAUACAUGAGGAUCACCCAUGUGAGAGAAAUAAGUGAGGAAGAAAAGUAGAAGGCGCGUUGA,–,–,75.5 nM,91.7 nM
UGUGCGUAUGUGAGGAUAUGCUGGUCCUUGGAUCAGCAGAAGGCACAUGAGGAUCACCCAUGUGGUGUCGUACC,–,–,314 nM,48 nM
AAUUCACAUGAGGAUCACCCAUGUCAGGAUAUGGUGACGCGGGUUUCGGUGCGUGUUGCCAGAAGGGACGGCUG,–,–,–,115 nM
GUCAGCUCGUGAGGAUAUACAACACUGCUUAGGCAGUGUAUUAAGAUCACAUGAGGAUCACCCAUGUAGAAGGCACGAGCUGAU,–,–,13.6 nM,222 nM
GGAUCGAAAGUGAGGAUAUGCUGGUCCUUGGAUCAGCAGAAGGCACAUGAGGAUCACCCAUGUGGUAACGGUCC,–,–,33.8 nM,172 nM
UUAAUUAUACAAGGAUAUCUAUUGUAGUUUCGACUGACAUGAGGAUCACCCAUGUAAAUAUGUUAAGAGAAGGUGUAUUUUAAA,56.8 nM,40.4 nM,–,–

Sequence,apparent Kd [1],apparent Kd [2],apparent Kd [3],apparent Kd [4]
CGCGAACAGUUUUACAUGAGGAUCACCCAUGUGGACUCAUGGUAGGAUAUCGGGAAGGAGGAAACCGAGAAGGGCUGGUGAGCC,312 nM,256 nM,–,–
AGCCGAAGCGCAGGAUAUACAUGUAUACAUGAGGAUCACCCAUGUAGCAACACGUGGUAGUGAUUGUAGAAGGGUGCUCGGCGC,32.8 nM,30 nM,–,–
GUAGCAUACCGAGGAUAUUCAUACCGUAAUCGGACAUGAGGAUCACCCAUGUGGCGAAAGCCUUGGGAGAAGGCGGAAUGCUAC,630 nM,27.6 nM,–,–
GGAUCGAGUGUGAGGAUAUGCUGGUCCUUGGAUCAGCAGAAGGCACAUGAGGAUCACCCAUGUGAUAUCGAUCC,–,–,56.1 nM,541 nM
AAACUACUAGGAUAUACAACGGUGUCCUAACUACUAAGAAAACAUGAGGAUCACCCAUGUAGAAGGAGUAGUGA,–,–,34.5 nM,62.3 nM
ACGCCCUGAGGAUAUCUUAUCCCGUACAUGAGGAUCACCCAUGUUUUCCUCCGGGCUCCGAGAGAAGGCAGGCCCA,–,–,42.2 nM,75.9 nM
GGACAUUUACAGAAGGGCAAAUUUUUUAUUGAAUAUUUAGUUCUGUUUUGCAGGAUAUGUUUUACAUGAGGAUCACCCAUGUCC,79.9 nM,30.6 nM,–,–
CCUAAGAAAGGAUAUACACCGGUGGGCCGCUGAAUUCAGCAACAUGAGGAUCACCCAUGUAGAAGGUUUAUGGG,–,–,75.2 nM,270 nM
UAGGAGUCAGGAUAUGCGAGAGAUUGAAGUAUGGGAUGUGAGCAGAAGGGACAUGAGGAUCACCCAUGUAUGGA,–,–,167 nM,150 nM
CAGUACUGAGGAUAUACAUGAGGAUCACCCAUGUGUUCCAGCUAGGAAACGAGCAAAAGUAGAAGGCAGUACUG,–,–,21.9 nM,282 nM
GUAGCAUGCAGCGAGGAUAUUCAUAUUAAAACAUGAGGAUCACCCAUGUAGGCCAAAAGGCCUUGGGAGAAGGCGCACAUGCUAC,777 nM,43.2 nM,–,–
AAACCUAUAGGAUAUACAUGAGGAUCACCCAUGUUGCGAUUUUUUAGGUAACAGAUCCGUAGAAGGGUAGGGCA,–,–,29.7 nM,46.9 nM
AUCAGCUCGUCAGGAUAUACGUCACUGCGUCAGCAGUGUGGUAAGAUCACAUGAGGAUCACCCAUGUAGAAGGGACGAGCUGUU,–,–,13.2 nM,269 nM
AUGGAUACCACAGGAUAUACCUGGAAUAUCCAGGUAGAAGGGUGGUCCAUCCUAUGUAAAUACAUGAGGAUCACCCAUGUGUCC,256 nM,244 nM,–,–
UGCAGCGUGCACAUGAGGAUCACCCAUGUGCCAGUGGACGCACAGGAUAUGCAAUCGUACGGCUAGCAGAAGGGUGGGUCUCAC,7.37 nM,7 nM,–,–
CCCAAACUUGGGCUUGGUGGUGCAUAGGAUAUGCUUGAACAUGAGGAUCACCCAUGUGCAACUGUGCAGAAGGGUGCAGGGCCU,12.7 nM,8.31 nM,–,–
AACAGGACAGGAUAUACAUGAGGAUCACCCAUGUAGGAAUUAAGCAGCGUACCACACAGUAGAAGGGUCAUGGA,–,–,35.5 nM,34.6 nM
UUUAUAAAGGUAGGAUAUUGUAUUAUAAUUAAAUAAGAAGGAUCUCACAUGAGGAUCACCCAUGUAAGAGGAUCACCCAUGUAU,–,–,8.68 nM,9.25 nM
GUGCACAUUCGAGGAUAUCGGAGAGAGAUCCUUCGAGAAGGCGAUUCAUGCUGUGUUAUUCUGGACAUGAGGAUCACCCAUGUG,326 nM,172 nM,–,–
CUAGCUAUCGGAGGAUAUUCAUACCGGAAACGGACAUGAGGAUCACCCAUGUGCCGAAAGGCUUGGGAGAAGGCCGAUAGCUAG,272 nM,20.6 nM,–,–
CGAAGUCCGUAGAAGGGUGACAUGAGGAUCACCCAUGUGCGAGCGGAGGGAGUCAGCGGCUCGCCACAGGAUAUACGGAGCACG,61.2 nM,51 nM,–,–
